Test results as given in ChEMBL document CHEMBL1938348, “Novel inhibitors of surface layer processing in Clostridium difficile” (Bioorg Med Chem, 2012).
Active and inactive are the calls of the source. The calls are words filed in the database; no cut-off is given here. Where a SMILES comes first, the peptide text is derived from it. The star is where a group is joined. X1 = CCOC(=O)/C=C/[C@H](CO)N*

Columns and labels:
Conditions in all cases: Clostridioides difficile
[1] = target: T1, Cell surface protein (Clostridium difficile (strain 630)) (UniProt Q183M1); test: Binding affinity to Clostridium difficile 630 cwp84 at lower band by Western blot analysis
T1 sequence (whole entry): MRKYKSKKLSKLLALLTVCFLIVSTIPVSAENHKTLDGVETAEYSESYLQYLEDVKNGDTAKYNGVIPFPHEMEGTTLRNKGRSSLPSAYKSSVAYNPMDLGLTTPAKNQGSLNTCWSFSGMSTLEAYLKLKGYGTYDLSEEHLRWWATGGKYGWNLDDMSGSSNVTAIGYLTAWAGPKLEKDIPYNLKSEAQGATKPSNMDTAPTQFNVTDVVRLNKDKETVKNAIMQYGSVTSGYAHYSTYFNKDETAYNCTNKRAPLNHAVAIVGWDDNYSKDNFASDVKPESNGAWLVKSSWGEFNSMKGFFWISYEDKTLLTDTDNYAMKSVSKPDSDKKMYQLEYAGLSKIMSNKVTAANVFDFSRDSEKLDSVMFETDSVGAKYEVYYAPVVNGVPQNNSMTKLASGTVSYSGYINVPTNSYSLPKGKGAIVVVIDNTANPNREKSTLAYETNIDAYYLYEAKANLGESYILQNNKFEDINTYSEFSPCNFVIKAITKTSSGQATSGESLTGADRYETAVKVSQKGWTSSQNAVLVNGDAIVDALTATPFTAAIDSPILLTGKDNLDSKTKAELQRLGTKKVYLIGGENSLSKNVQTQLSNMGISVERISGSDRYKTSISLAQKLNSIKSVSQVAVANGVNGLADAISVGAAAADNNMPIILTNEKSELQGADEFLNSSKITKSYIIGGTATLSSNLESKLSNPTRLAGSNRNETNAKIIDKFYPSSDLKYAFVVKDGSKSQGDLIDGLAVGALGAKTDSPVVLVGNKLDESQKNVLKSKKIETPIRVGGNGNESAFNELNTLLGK

[2] = target: T1, Cell surface protein (Clostridium difficile (strain 630)); test: Binding affinity to Clostridium difficile 630 higher molecular weight cwp84 by Western blot analysis
[3] = target: T2, Precursor of the S-layer proteins (Clostridium difficile (strain 630)) (UniProt Q183M8); test: Inhibition of Clostridium difficile 630 S-layer processing of slpA at 100 uM by Western blot analysis
T2 sequence (whole entry): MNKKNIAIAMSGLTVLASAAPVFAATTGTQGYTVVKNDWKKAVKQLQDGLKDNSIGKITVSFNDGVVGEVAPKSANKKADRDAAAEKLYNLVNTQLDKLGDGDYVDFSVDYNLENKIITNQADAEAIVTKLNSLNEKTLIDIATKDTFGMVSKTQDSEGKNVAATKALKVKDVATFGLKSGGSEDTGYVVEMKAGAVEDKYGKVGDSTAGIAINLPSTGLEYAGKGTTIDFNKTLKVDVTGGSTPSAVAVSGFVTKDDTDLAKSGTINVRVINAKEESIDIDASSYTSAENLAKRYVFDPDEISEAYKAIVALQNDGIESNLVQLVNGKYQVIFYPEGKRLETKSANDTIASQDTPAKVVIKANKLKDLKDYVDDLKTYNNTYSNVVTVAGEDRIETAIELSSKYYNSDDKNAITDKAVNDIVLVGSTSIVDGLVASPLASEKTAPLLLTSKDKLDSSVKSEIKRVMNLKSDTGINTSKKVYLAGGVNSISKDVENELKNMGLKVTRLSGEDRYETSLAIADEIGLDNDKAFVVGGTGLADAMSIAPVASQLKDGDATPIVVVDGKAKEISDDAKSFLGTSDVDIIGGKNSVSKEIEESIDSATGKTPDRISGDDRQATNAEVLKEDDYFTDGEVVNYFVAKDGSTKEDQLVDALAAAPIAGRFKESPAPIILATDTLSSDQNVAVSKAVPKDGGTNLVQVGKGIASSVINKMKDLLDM
Outline: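 C. difficile strain 630 grown overnight (16 h), anaerobic, 37 °C, in BHI with compound at 100 µM or DMSO vehicle. Surface layer proteins extracted with 0.2 M glycine–HCl pH 2.2 (30 min, room temperature), run on SDS–PAGE and semi-dry blotted to PVDF. Probed with rabbit anti-LMW SLP (1/200,000), then goat anti-rabbit-HRP (1/2000). Chemiluminescence read-out.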

[4] = target: T1, Cell surface protein (Clostridium difficile (strain 630)); test: Binding affinity to Clostridium difficile 630 cwp84 at 74 kDa by Western blot analysis

With `CCOC(=O)/C=C/[C@H](CO)NC(=O)[C@H](Cc1ccc(O)cc1)NC(=O)[C@H](CCCCNC(=O)CCCC[C@@H]1SC[C@@H]2NC(=O)N[C@@H]21)NC(C)=O` the Activity [1] was “Active”, the Activity [2] was “inactive” and the inhibition [3] was “Active”.

For `O=C(CCCC[C@@H]1SC[C@@H]2NC(=O)N[C@@H]21)NCCOCCOCCOCCNC(=O)[C@H](CO)NC(=O)CCl`, the inhibition [3] was “Active”.

In the case of `CCOC(=O)/C=C/C(=O)N[C@@H](C)C(=O)NCCOCCOCCOCCNC(=O)CCCC[C@@H]1SC[C@@H]2NC(=O)N[C@@H]21`, the inhibition [3] is reported as “inactive”.

In the case of `CCOC(=O)/C=C/C(=O)N[C@@H](CO)C(=O)NCCOCCOCCOCCNC(=O)CCCC[C@@H]1SC[C@@H]2NC(=O)N[C@@H]21`, the inhibition [3] is reported as “inactive”.

For `CCOC(=O)/C=C/C(=O)N[C@@H](CCCNC(=N)N)C(=O)NCCOCCOCCOCCNC(=O)CCCC[C@@H]1SC[C@@H]2NC(=O)N[C@@H]21`, the inhibition [3] was “inactive”.

`C[C@H](NC(=O)CF)C(=O)NCCOCCOCCOCCNC(=O)CCCC[C@@H]1SC[C@@H]2NC(=O)N[C@@H]21` was tested, and the inhibition [3] was “inactive”.

With `CC(C)C[C@H](NC(=O)CCl)C(=O)N[C@@H](CCCNC(=N)N)C(=O)NCCOCCOCCOCCNC(=O)CCCC[C@@H]1SC[C@@H]2NC(=O)N[C@@H]21` the Activity [4] was “Active”, the Activity [2] was “Active” and the inhibition [3] was “Active”.

For `CCOC(=O)/C=C/[C@H](CO)NC(=O)[C@H](CCCCN)NC(=O)[C@@H](NC(=O)[C@H](CCC(=O)O)NC(=O)[C@H](CC(C)C)NC(C)=O)[C@@H](C)O` (Ac-LETK-X1), the inhibition [3] was “Active”.

With `C[C@H](NC(=O)CCl)C(=O)NCCOCCOCCOCCNC(=O)CCCC[C@@H]1SC[C@@H]2NC(=O)N[C@@H]21` the inhibition [3] was “Active”.

In the case of `N=C(N)NCCC[C@H](NC(=O)CCl)C(=O)NCCOCCOCCOCCNC(=O)CCCC[C@@H]1SC[C@@H]2NC(=O)N[C@@H]21`, the inhibition [3] is reported as “Active”.

With `N=C(N)NCCC[C@H](NC(=O)CF)C(=O)NCCOCCOCCOCCNC(=O)CCCC[C@@H]1SC[C@@H]2NC(=O)N[C@@H]21` the inhibition [3] was “inactive”.

In the case of `CCOC(=O)/C=C/[C@H](CO)NC(=O)[C@H](CC(C)C)NC(=O)[C@H](CCCCNC(=O)CCCC[C@@H]1SC[C@@H]2NC(=O)N[C@@H]21)NC(C)=O`, the Activity [1] is reported as “Active”, the Activity [2] is reported as “inactive” and the inhibition [3] is reported as “Active”.

In the case of `CCOC(=O)/C=C/C(=O)N[C@@H](CC(C)C)C(=O)N[C@@H](CCCNC(=N)N)C(=O)NCCOCCOCCOCCNC(=O)CCCC[C@@H]1SC[C@@H]2NC(=O)N[C@@H]21`, the inhibition [3] is reported as “inactive”.

With `CC(C)C[C@H](NC(=O)CF)C(=O)N[C@@H](CCCNC(=N)N)C(=O)NCCOCCOCCOCCNC(=O)CCCC[C@@H]1SC[C@@H]2NC(=O)N[C@@H]21` the inhibition [3] was “inactive”.

For `O=C(CCCC[C@@H]1SC[C@@H]2NC(=O)N[C@@H]21)NCCOCCOCCOCCNC(=O)[C@H](CO)NC(=O)CF`, the inhibition [3] was “inactive”.
